We go through eight molecules from ChEMBL document CHEMBL1759860, “Synthesis and biological evaluation of 5-membered spiro heterocycle-benzopyran derivatives against myocardial ischemia” (2011).

Each structure is given as a SMILES string. Active and inactive are the calls of the source. The rule behind the calls is not given here.

Experiment [1] concerns H9c2. Nature of the experiment: Anti-ischemic activity against ischemia/reperfusion-induced rat H9c2 cell death assessed as cell viability at 10 uM in presence of mito-KATP channel blocker 5-hydroxydecanoic acid. In kind it is functional, cell-based.
In experiment [2] the test system is H9c2. Nature of the experiment: Anti-ischemic activity against ischemia/reperfusion-induced rat H9c2 cell death assessed as cell viability at 10 uM (Rbv = 63 +/- 2%). The experiment is classed as functional. The following applies: read-out: Activity.
The test system of experiment [3] is Rattus norvegicus. Description: Anti-ischemic activity against Langendorff perfused Wistar rat heart assessed as recovery of post-ischemic inotropic functionality measured during whole reperfusion period at 40 mg/kg, ip relative to control. The experiment is classed as functional, organism-based. Set-up: dose 40 mg/kg. The following applies: Wister. In outline:
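Rats pre-treated with test agent 40 mg/kg before heart isolation. Langendorff-perfused hearts underwent ischemia then reperfusion. Rate-pressure product (RPP) was recorded over the reperfusion period and expressed as % of pre-ischemic RPP.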

The subject of experiment [4] is Rattus norvegicus. Description: Anti-ischemic activity against in Langendorff perfused Wistar rat heart assessed as reduction in ischemia-induced left ventricular tissue injury at 40 mg/kg, ip by morphological analysis. The following applies: Wister. Also on record: dose 40 mg/kg. The experiment is classed as functional, organism-based. In outline: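 Hearts came from rats pre-treated at 40 mg/kg and underwent ischemia/reperfusion in Langendorff perfusion. Left ventricles were analysed morphologically for injured tissue. Infarct size was expressed as % of left ventricular area (Ai/ALV%).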

Experiment [5] deals with H9c2. Nature of the experiment: Anti-ischemic activity against ischemia/reperfusion-induced rat H9c2 cell death assessed as cell viability at 100 uM (Rbv = 63 +/- 2%). The experiment is classed as functional. The following applies: read-out: Activity.
In experiment [6] the test system is H9c2. Description: Anti-ischemic activity against ischemia/reperfusion-induced rat H9c2 cell death assessed as cell viability at 100 uM in presence of mito-KATP channel blocker 5-hydroxydecanoic acid. The experiment is classed as functional, cell-based.

On to `CC(=O)Nc1ccc(CN2CC3(CC(C)(C)Oc4ccccc43)OCC2=O)cc1` (stereo not given), for which the outcome in experiment [1] was inactive. For the same molecule, the viability at 10 µM in experiment [2] worked out at 99%. Also, the outcome in experiment [3] and in experiment [4] was Active.
With `CC(=O)Nc1ccc(CN2CC3(CC(C)(C)Oc4ccc(Br)cc43)OC2=O)cc1` (racemic), the viability at 10 µM in experiment [2] is 81%.
On the same count and under the same terms, under `CC(=O)Nc1ccc(CN2C(=N)C3(CC(C)(C)Oc4ccc(Br)cc43)OC2=O)cc1` (racemic) stands 76%; under `CC(=O)Nc1ccc(CN2C(=N)C3(CC(C)(C)Oc4ccccc43)OC2=O)cc1` (racemic), 68%.
On the same count and under the same terms, under `CC1(C)CC2(CN(Cc3ccc(NS(C)(=O)=O)cc3)C(=O)O2)c2ccccc2O1` (racemic) stands 84%; under `CC1(C)CC2(OC(=O)N(Cc3ccc(NS(C)(=O)=O)cc3)C2=N)c2cc(Br)ccc2O1` (racemic), 78%.
On to `CC(=O)Nc1ccc(CN2CC3(CC(C)(C)Oc4ccccc43)OC2=O)cc1` (racemic), for which the outcome in experiment [1] was inactive. In experiment [2], the viability at 10 µM stood at 92%. The result in experiment [3] and in experiment [4] was Active.
With `CC1=Nc2ccc(Cl)cc2S(=O)(=O)N1` [DIAZOXIDE], in experiment [5], the viability at 100 µM was 103%. Moreover, the result in experiment [6] was inactive.
